Five compounds from ChEMBL document CHEMBL1667763, “4-anilinoquinoline triazines: a novel class of hybrid antimalarial agents” (Eur J Med Chem, 2011) can be followed below.

Converted amounts (≈) assume the structure as drawn. The source made the active and inactive calls. The calls are words filed in the database; no cut-off is given here.

Assay [1] deals with Plasmodium yoelii. Put plainly: Antimalarial activity against chloroquine-resistant Plasmodium yoelii N-67 infected in Swiss mouse assessed as suppression of parasitaemia level at 50 mg/kg, ip qd for 4 days. The settings on record: route intraperitoneal. The class given is functional. An outline of the steps:
(§1)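 Swiss mice (22±2 g), groups of five, inoculated with 1×10^6 P. yoelii N-67 parasitized RBC on day 0; compounds as aqueous suspension with a few drops Tween 80, given intraperitoneally in 0.2 mL once daily days 0–3. Parasitemia from thin blood smears days 4–6, group mean % suppression vs untreated controls; survivors counted on day 28.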

The subject of assay [2] is Plasmodium yoelii. Put plainly: Antimalarial activity against chloroquine-resistant Plasmodium yoelii N-67 infected in Swiss mouse assessed as suppression of parasitaemia level at 25 mg/kg, ip qd for 4 days. Format: functional. The settings on record: route intraperitoneal. An outline of the steps: as §1
Assay [3] deals with Plasmodium yoelii. Put plainly: Antimalarial activity against chloroquine-resistant Plasmodium yoelii N-67 infected in Swiss mouse assessed as suppression of parasitaemia level at 100 mg/kg, po qd for 4 days. Format: functional. An outline of the steps: (§2)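 Swiss mice (22±2 g), groups of five, inoculated with 1×10^6 P. yoelii N-67 parasitized RBC on day 0; compounds as aqueous suspension with a few drops Tween 80, given orally in 0.1 mL once daily days 0–3. Parasitemia from thin blood smears days 4–6, group mean % suppression vs untreated controls; survivors counted on day 28.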

The subject of assay [4] is Plasmodium yoelii. Put plainly: Antimalarial activity against chloroquine-resistant Plasmodium yoelii N-67 infected in Swiss mouse assessed as suppression of parasitaemia level at 50 mg/kg, po qd for 4 days. Format: functional. The method in brief:
as §2

Assay [5] has as its system Plasmodium yoelii. Put plainly: Antimalarial activity against chloroquine-resistant Plasmodium yoelii N-67 infected in Swiss mouse assessed as mouse survival at 50 mg/kg, ip qd for 4 days. The arrangement: dose 50 mg/kg. The class given is functional, organism-based. An outline of the steps:
as §1

The test system of assay [6] is Plasmodium yoelii. Nature of the assay: Antimalarial activity against chloroquine-resistant Plasmodium yoelii N-67 infected in Swiss mouse assessed as mouse survival at 25 mg/kg, ip qd for 4 days. Format: functional, organism-based. The arrangement: dose 25 mg/kg. The method in brief: as §1
Assay [7] has as its system Plasmodium yoelii. Put plainly: Antimalarial activity against chloroquine-resistant Plasmodium yoelii N-67 infected in Swiss mouse assessed as mouse survival at 100 mg/kg, po qd for 4 days. The arrangement: dose 100 mg/kg. The class given is functional, organism-based. An outline of the steps: as §2
In assay [8] the test system is Plasmodium yoelii. Nature of the assay: Antimalarial activity against chloroquine-resistant Plasmodium yoelii N-67 infected in Swiss mouse assessed as mouse survival at 50 mg/kg, po qd for 4 days. On the set-up: dose 50 mg/kg. The class given is functional, organism-based. An outline of the steps: as §2
Assay [9] can be described thus: Inhibition of beta-hematin formation after 16 hrs. Format: functional. The method in brief: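 Plasma came from male Swiss mice (15–20 g) infected with 1 × 10⁵ infected RBCs. Blood was drawn at 50% parasitemia by cardiac puncture into 2.0% citrate and spun at 4 °C. Hemin substrate ([…]) and compound were incubated in 100 mM acetate buffer, pH 5.1, at 37 °C for 16 h with shaking. The pellet was washed in SDS buffers. IC50 was the mean of three experiments in triplicate.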

Assay [10] concerns Plasmodium falciparum 3D7. Nature of the assay: Selectivity index, IC50 for african green monkey Vero cells to IC50 for Plasmodium falciparum 3D7.
Another assay has as its system Plasmodium falciparum. Nature of the assay: Antimalarial activity against chloroquine-sensitive Plasmodium falciparum 3D7 infected in erythrocytes after 72 hrs by syber green 1 assay. The settings on record: 3D7, 72 h.

As a reminder, the IC50 is the midpoint of a concentration-inhibition curve. Take `Clc1ccc2c(Nc3ccc(Nc4nc(NCCCN5CCOCC5)nc(N5CCCCC5)n4)cc3)ccnc2c1`: the Activity in the assay on Plasmodium yoelii [1], in the assay with Plasmodium yoelii [2], in the assay on Plasmodium yoelii [3] and with Plasmodium yoelii [4] was 100% each time. In addition, the outcome in the assay on Plasmodium yoelii [5] and in the assay with Plasmodium yoelii [7] was Active. For the same compound, the outcome in the assay with Plasmodium yoelii [6] and in the assay on Plasmodium yoelii [8] was inactive. Besides, the IC50 was 2.71 µg/mL (≈ 4.72 µM) in assay [9] and 23.1 nM in the assay on Plasmodium falciparum. In [10], the “Selectivity Index” value is listed as 170.18.
Consider `CCN1CCN(c2nc(Nc3ccccc3)nc(Nc3ccc(Nc4ccnc5cc(Cl)ccc45)cc3)n2)CC1`, for which the Activity in the assay with Plasmodium yoelii [1] is 100%. In addition, in the assay on Plasmodium yoelii [5], the result was inactive. Further, the values for the IC50 (in [9]; with Plasmodium falciparum) were 2.69 µg/mL (≈ 4.87 µM) and 5.92 nM, respectively. Besides, in [10], the “Selectivity Index” value came to 192.66.
On to `CCCCNc1nc(Nc2ccccc2)nc(Nc2cccc(Nc3ccnc4cc(Cl)ccc34)c2)n1`, for which the Activity in the assay with Plasmodium yoelii [1] was 100%. The result with Plasmodium yoelii [5] was inactive. In addition, the IC50 in assay [9] was 2.55 µg/mL (≈ 4.99 µM); with Plasmodium falciparum, 26.3 nM. Besides, the “Selectivity Index” value in assay [10] is 156.25.
Take `CCN1CCN(c2nc(Nc3ccc(Nc4ccnc5cc(Cl)ccc45)cc3)nc(N3CCCCC3)n2)CC1`: the Activity in the assay with Plasmodium yoelii [1], in the assay with Plasmodium yoelii [2], in the assay with Plasmodium yoelii [3] and in the assay on Plasmodium yoelii [4] was 100% throughout. Besides, the result in the assay with Plasmodium yoelii [5] and in the assay with Plasmodium yoelii [7] was Active. The result in the assay with Plasmodium yoelii [6] and in the assay on Plasmodium yoelii [8] was inactive. Further, the results for the IC50 (in assay [9]; in the assay with Plasmodium falciparum) were 2.79 µg/mL (≈ 5.13 µM) and 29.7 nM, respectively. In assay [10], the “Selectivity Index” value is given as 124.85.
On to `Clc1ccc2c(Nc3ccc(Nc4nc(NCCCN5CCOCC5)nc(Nc5ccccc5)n4)cc3)ccnc2c1`, for which the Activity in the assay on Plasmodium yoelii [1], with Plasmodium yoelii [2] and with Plasmodium yoelii [3] was 100% throughout. Further, the outcome in the assay on Plasmodium yoelii [5] was Active. The result with Plasmodium yoelii [6] and with Plasmodium yoelii [7] was inactive. Also, the IC50 stood at 2.98 µg/mL (≈ 5.12 µM) in assay [9] and 3.01 nM in the assay on Plasmodium falciparum. For the same compound, the “Selectivity Index” value in assay [10] worked out at 154.29.
